Results pooled from the literature.
Compare with care: the assays were run in different laboratories.
Target: Cyclin-G-associated kinase (GAK, Homo sapiens, UniProt O14976)
Residues used in one study (O14976 1-1311): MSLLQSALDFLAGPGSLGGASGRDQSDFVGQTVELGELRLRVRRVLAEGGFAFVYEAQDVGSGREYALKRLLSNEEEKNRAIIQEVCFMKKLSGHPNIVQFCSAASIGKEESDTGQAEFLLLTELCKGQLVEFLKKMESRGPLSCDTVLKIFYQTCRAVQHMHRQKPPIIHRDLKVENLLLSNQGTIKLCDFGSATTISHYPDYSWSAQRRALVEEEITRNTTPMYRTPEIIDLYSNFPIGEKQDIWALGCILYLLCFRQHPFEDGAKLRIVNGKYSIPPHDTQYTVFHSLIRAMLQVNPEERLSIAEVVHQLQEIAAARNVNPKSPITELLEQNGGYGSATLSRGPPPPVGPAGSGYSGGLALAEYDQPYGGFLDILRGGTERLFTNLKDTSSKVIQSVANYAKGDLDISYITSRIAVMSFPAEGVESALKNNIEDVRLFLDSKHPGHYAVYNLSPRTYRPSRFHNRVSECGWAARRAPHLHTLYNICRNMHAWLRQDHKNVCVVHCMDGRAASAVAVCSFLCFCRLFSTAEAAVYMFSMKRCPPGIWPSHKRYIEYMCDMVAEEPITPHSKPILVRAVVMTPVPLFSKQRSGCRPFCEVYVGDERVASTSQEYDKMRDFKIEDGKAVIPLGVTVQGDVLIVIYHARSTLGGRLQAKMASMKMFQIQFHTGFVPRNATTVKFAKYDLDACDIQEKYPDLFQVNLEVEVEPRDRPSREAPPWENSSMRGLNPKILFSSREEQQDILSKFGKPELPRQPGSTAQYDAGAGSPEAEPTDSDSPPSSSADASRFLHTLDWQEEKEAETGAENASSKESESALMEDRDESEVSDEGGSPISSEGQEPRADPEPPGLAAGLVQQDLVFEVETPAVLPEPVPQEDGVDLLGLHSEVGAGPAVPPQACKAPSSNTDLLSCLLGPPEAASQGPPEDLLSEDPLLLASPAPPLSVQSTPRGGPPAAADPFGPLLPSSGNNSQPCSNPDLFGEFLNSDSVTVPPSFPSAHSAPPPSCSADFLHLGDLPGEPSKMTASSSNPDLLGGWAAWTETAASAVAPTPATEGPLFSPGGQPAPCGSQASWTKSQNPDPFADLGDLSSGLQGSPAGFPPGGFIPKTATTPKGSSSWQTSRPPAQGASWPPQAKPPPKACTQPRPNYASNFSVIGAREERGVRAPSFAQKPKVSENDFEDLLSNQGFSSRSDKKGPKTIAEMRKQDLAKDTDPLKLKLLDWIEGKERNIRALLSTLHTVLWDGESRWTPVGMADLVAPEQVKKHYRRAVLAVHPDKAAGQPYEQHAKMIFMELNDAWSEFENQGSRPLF

FC(F)(F)Oc1cccc(-c2cnc3ccc(-c4ccncc4)nn23)c1 — remaining binding (cell-free assay, competition with immobilised ligand; 5 µM): 9.7%
CN(CCCC(F)(F)F)c1nccc(-c2cnn3ncccc23)n1 — remaining binding (binding; 1 µM): 100%
C=CC(=O)N1CCC(C(=O)NCC(=O)N2CCN(c3nc(-c4cnc(N)nc4C(F)F)nc(N4CCOCC4)n3)CC2)CC1 — remaining binding (binding, competition with immobilised ligand; 1 µM): 100%
Cc1cnc(Nc2ccc(C(=O)N3CCC(N4CCCC4)CC3)cc2)nc1-c1cc2ccccc2s1 — remaining binding (binding, competition with immobilised ligand; 1 µM): 8.2%
CC1CCCN1c1nccc(-c2cnn3ncccc23)n1 (stereo not shown) — remaining binding (binding; 1 µM): 94%
COc1cnc(Nc2cccc(S(N)(=O)=O)c2)nc1N1CCN(c2ccccc2)CC1 — remaining binding (binding, competition with immobilised ligand; 1 µM): 85%
Cn1nc(C(=O)NCc2ccc(C(=O)O)cc2)cc1-c1ccc2[nH]ccc2c1 — remaining binding (cell-free assay, competition with immobilised ligand; 0.1 µM): 90%
O=C(c1ccc(Nc2ncc(Cl)c(-c3ccc(Cl)s3)n2)cc1)N1CCC(N2CCCC2)CC1 — remaining binding (binding, competition with immobilised ligand; 1 µM): 23%
N[C@H]1CCN(c2nccc(-c3cnn4ncccc34)n2)C1 — remaining binding (binding; 1 µM): 80%
COc1ncc2cc3ccccc3nc2c1C#N — remaining binding (cell-free assay, competition with immobilised ligand; 5 µM): 87%
CN(C)c1ncc(F)c(-c2cnn3ncccc23)n1 — remaining binding (binding; 1 µM): 100%
O=C(O)c1cc(-c2ccc(C3CCNCC3)cc2)c2ccc(-c3ccc(C(F)(F)F)cc3)cc2c1 — remaining binding (cell-free assay, competition with immobilised ligand; 1 µM): 100%
O=C(c1ccc(Nc2ncc(Cl)c(-c3cc4ccccc4s3)n2)cc1)N1CCC(N2CCCC2)CC1 — remaining binding (binding, competition with immobilised ligand; 1 µM): 48%
C[C@@H]1CCN(c2nccc(-c3cnn4ncccc34)n2)C1 — remaining binding (binding; 1 µM): 40%
Cn1nc(C(F)(F)F)cc1-c1cnc(N2CCc3cc(S(=O)(=O)Nc4c(F)cc(Cl)cc4F)cc(N4CCCC4=O)c32)nc1 — remaining binding (cell-free assay, competition with immobilised ligand; 1 µM): 94%
F[C@@H]1CCN(c2nccc(-c3cnn4ncccc34)n2)C1 — remaining binding (binding; 1 µM): 85%
CN1CCN(c2cnc3c(C4CCN(C(=O)c5ccc(OC(F)(F)F)cc5N)CC4)ncnc3c2)CC1 — remaining binding (cell-free assay, competition with immobilised ligand; 1 µM): 100%
O=C(NCC1CCOCC1)c1n[nH]cc1NC(=O)c1c(F)cccc1F — remaining binding (binding, competition with immobilised ligand; 1 µM): 88%
O=C(NC[C@@H]1[C@H]2CN(C(=O)OCc3cc(C(F)(F)F)cc(C(F)(F)F)c3)C[C@@H]12)c1ccc2[nH]nnc2c1 — remaining binding (cell-free assay, competition with immobilised ligand; 1 µM): 91%
Nc1ncc2c(n1)-c1c([nH]c3ccc(C#CC4CC4)cc13)CCCC2 — remaining binding (binding, competition with immobilised ligand; 1 µM): 88%
c1cncc(-c2cccc(Nc3nccc(NC4CCCCC4)n3)c2)c1 — remaining binding (binding, competition with immobilised ligand; 10 µM): 42%
CC(=O)N1CCC(c2ccc(C(=O)NC3=NCCN3)cc2C(F)(F)F)CC1 — remaining binding (cell-free assay, competition with immobilised ligand; 1 µM): 97%
